Assays:
Type in all cases: functional
KM12 = assay: Anticancer activity against human KM12 cells
Outline: (§1)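 NCI 60-cell human tumour panel (leukemia, lung, colon, CNS, melanoma, ovarian, renal, prostate, breast). A first-stage single-dose screen at 10 µM was run. Compounds giving over 60% growth inhibition in at least eight lines went on to a five-dose response. Effect was plotted against log10 molar concentration per line. GI50 is the concentration giving 50% reduction in net protein increase versus control cells. LC50 is the concentration lethal to 50% of cells.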

PC-3 = assay: Anticancer activity against human PC3 cells; outline: as §1
U-251 = assay: Anticancer activity against human U251 cells
Outline: (§2)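 NCI 60-cell-line panel. A single-dose (10 µM) prescreen was run first. Compounds giving over 60% growth inhibition in at least eight lines then went to five-dose response studies. Dose-response curves of effect versus log10 concentration. GI50 is the molar concentration giving a 50% reduction in net protein increase versus control cells. LC50 is the concentration lethal to 50% of cells.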

COLO 205 = assay: Anticancer activity against human COLO205 cells; outline: as §1
MDA-MB-435 = assay: Anticancer activity against human MDA-MB-435 cells; outline: as §1
SN12C = assay: Anticancer activity against human SN12C cells; outline: as §1
CCRF-CEM = assay: Anticancer activity against human CCRF-CEM cells; outline: as §1
OVCAR-8 = assay: Anticancer activity against human OVCAR8 cells; outline: as §1
NCI-H23 = assay: Anticancer activity against human NCI-H23 cells; outline: as §1
HT-29 = assay: Anticancer activity against human HT-29 cells; outline: as §1
A498 = assay: Anticancer activity against human A498 cells; outline: as §1
UO-31 = assay: Anticancer activity against human UO31 cells; outline: as §2
TK-10 = assay: Anticancer activity against human TK10 cells; outline: as §2
CAKI-1 = assay: Anticancer activity against human Caki1 cells; outline: as §1
K562 = assay: Anticancer activity against human K562 cells; outline: as §1
SW-620 = assay: Anticancer activity against human SW620 cells; outline: as §2
OVCAR-5 = assay: Anticancer activity against human OVCAR5 cells; outline: as §1
HOP-62 = assay: Anticancer activity against human HOP62 cells; outline: as §1
[1] = Anticancer activity against human NCI/ADR cells; details: NCI/ADR-RES; outline: as §1
HCT-116 = assay: Anticancer activity against human HCT116 cells; outline: as §1
HCC 2998 = assay: Anticancer activity against human HCC2998 cells; outline: as §1
SNB-75 = assay: Anticancer activity against human SNB75 cells; outline: as §2
SF-268 = assay: Anticancer activity against human SF268 cells; outline: as §1
SK-OV-3 = assay: Anticancer activity against human SKOV3 cells; outline: as §1
OVCAR-3 = assay: Anticancer activity against human OVCAR3 cells; outline: as §1
SK-MEL-5 = assay: Anticancer activity against human SK-MEL-5 cells; outline: as §1
MCF7 = assay: Anticancer activity against human MCF7 cells; outline: as §1
BT-549 = assay: Anticancer activity against human BT549 cells; outline: as §1
SF-539 = assay: Anticancer activity against human SF539 cells; outline: as §1
[2] = Anticancer activity against human […] cells; outline: as §1
[3] = Anticancer activity against human Hs 578T cells; outline: as §1
SF-295 = assay: Anticancer activity against human SF295 cells; outline: as §1
OVCAR-4 = assay: Anticancer activity against human OVCAR4 cells; outline: as §1
UACC-62 = assay: Anticancer activity against human UACC62 cells; outline: as §2
786-0 = assay: Anticancer activity against human 786-0 cells; outline: as §1
UACC-257 = assay: Anticancer activity against human UACC257 cells; outline: as §2
SNB-19 = assay: Anticancer activity against human SNB19 cells; outline: as §1
LOX IMVI = assay: Anticancer activity against human LOXIMVI cells; outline: as §1
ACHN = assay: Anticancer activity against human ACHN cells; outline: as §1
IGROV-1 = assay: Anticancer activity against human IGROV1 cells; outline: as §1
MOLT-4 = assay: Anticancer activity against human MOLT4 cells; outline: as §1
SK-MEL-2 = assay: Anticancer activity against human SK-MEL-2 cells; outline: as §1
SK-MEL-28 = assay: Anticancer activity against human SK-MEL-28 cells; outline: as §1
Malme-3M = assay: Anticancer activity against human MALME-3M cells; outline: as §1
RXF 393 = assay: Anticancer activity against human RXF393 cells; outline: as §1
NCI-H226 = assay: Anticancer activity against human NCI-H226 cells; outline: as §1
MDA-MB-231 = assay: Anticancer activity against human MDA-MB-231 cells; outline: as §1
A549 = assay: Anticancer activity against human A549 cells; outline: as §1
NCI-H460 = assay: Anticancer activity against human NCI-H460 cells; outline: as §1
MDA-MB-468 = assay: Anticancer activity against human MDA-MB-468 cells; outline: as §1
NCI-H322M = assay: Anticancer activity against human NCI-H322M cells; outline: as §1
T47D = assay: Anticancer activity against human T47D cells; outline: as §2
M14 = assay: Anticancer activity against human M14 cells; outline: as §1
HL-60(TB) = assay: Anticancer activity against human HL-60(TB) cells; outline: as §1
EKVX = assay: Anticancer activity against human EKVX cells; outline: as §1
[4] = read-out: LC50 (the source's name)

Compound: COC(=O)c1ccc2c(/C=C3\NC(=O)NC3=O)cn(Cc3ccc(C#N)cc3)c2c1
- GI50 (KM12): 3.73 µM
- CC50 (KM12; [4]): > 100 µM
- GI50 (PC-3): 2.44 µM
- CC50 (PC-3; [4]): > 100 µM
- GI50 (U-251): 2.03 µM
- CC50 (U-251; [4]): 59.1 µM
- GI50 (COLO 205): 3.16 µM
- CC50 (COLO 205; [4]): > 100 µM
- GI50 (MDA-MB-435): 2.76 µM
- CC50 (MDA-MB-435; [4]): > 100 µM
- GI50 (SN12C): 2.8 µM
- CC50 (SN12C; [4]): > 100 µM
- GI50 (CCRF-CEM): 3.06 µM
- CC50 (CCRF-CEM; [4]): > 100 µM
- GI50 (OVCAR-8): 3.75 µM
- CC50 (OVCAR-8; [4]): > 100 µM
- GI50 (NCI-H23): 4.07 µM
- CC50 (NCI-H23; [4]): > 100 µM
- GI50 (HT-29): 5.99 µM
- CC50 (HT-29; [4]): > 100 µM
- GI50 (A498): 0.55 µM
- CC50 (A498; [4]): > 100 µM
- GI50 (UO-31): 2.7 µM
- CC50 (UO-31; [4]): > 100 µM
- GI50 (TK-10): 3.87 µM
- CC50 (TK-10; [4]): > 100 µM
- GI50 (CAKI-1): 2.74 µM
- CC50 (CAKI-1; [4]): > 100 µM
- GI50 (K562): 0.97 µM
- CC50 (K562; [4]): > 100 µM
- GI50 (SW-620): 2.27 µM
- CC50 (SW-620; [4]): > 100 µM
- GI50 (OVCAR-5): 5.51 µM
- CC50 (OVCAR-5; [4]): > 100 µM
- GI50 (HOP-62): 3.58 µM
- CC50 (HOP-62; [4]): 73 µM
- GI50 [1]: > 100 µM
- CC50 [1, 4]: > 100 µM
- GI50 (HCT-116): 1.21 µM
- CC50 (HCT-116; [4]): > 100 µM
- GI50 (HCC 2998): 2.43 µM
- CC50 (HCC 2998; [4]): 85 µM
- GI50 (SNB-75): 4.6 µM
- CC50 (SNB-75; [4]): > 100 µM
- GI50 (SF-268): 4.22 µM
- CC50 (SF-268; [4]): > 100 µM
- GI50 (SK-OV-3): 0.86 µM
- CC50 (SK-OV-3; [4]): 79.8 µM
- GI50 (OVCAR-3): 2.05 µM
- CC50 (OVCAR-3; [4]): > 100 µM
- GI50 (SK-MEL-5): 3.25 µM
- CC50 (SK-MEL-5; [4]): > 100 µM
- GI50 (MCF7): 3.55 µM
- CC50 (MCF7; [4]): > 100 µM
- GI50 (BT-549): 1.24 µM
- CC50 (BT-549; [4]): > 100 µM
- GI50 (SF-539): 2.39 µM
- CC50 (SF-539; [4]): > 100 µM
- GI50 [2]: 3.61 µM
- CC50 [2, 4]: > 100 µM
- GI50 [3]: 0.97 µM
- CC50 [3, 4]: > 100 µM
- GI50 (SF-295): 3.09 µM
- CC50 (SF-295; [4]): > 100 µM
- GI50 (OVCAR-4): 4.13 µM
- CC50 (OVCAR-4; [4]): > 100 µM
- GI50 (UACC-62): 1.27 µM
- CC50 (UACC-62; [4]): 51 µM
- GI50 (786-0): 2.36 µM
- CC50 (786-0; [4]): > 100 µM
- GI50 (UACC-257): 4.2 µM
- CC50 (UACC-257; [4]): > 100 µM
- GI50 (SNB-19): 3.77 µM
- CC50 (SNB-19; [4]): > 100 µM
- GI50 (LOX IMVI): 1.43 µM
- CC50 (LOX IMVI; [4]): > 100 µM
- GI50 (ACHN): 2.08 µM
- CC50 (ACHN; [4]): > 100 µM
- GI50 (IGROV-1): 0.66 µM
- CC50 (IGROV-1; [4]): > 100 µM
- GI50 (MOLT-4): 1.38 µM
- CC50 (MOLT-4; [4]): > 100 µM
- GI50 (SK-MEL-2): 0.3 µM
- CC50 (SK-MEL-2; [4]): 30.6 µM
- GI50 (SK-MEL-28): 3.79 µM
- CC50 (SK-MEL-28; [4]): > 100 µM
- GI50 (Malme-3M): 2.01 µM
- CC50 (Malme-3M; [4]): > 100 µM
- GI50 (RXF 393): 0.58 µM
- CC50 (RXF 393; [4]): > 100 µM
- GI50 (NCI-H226): 5.94 µM
- CC50 (NCI-H226; [4]): > 100 µM
- GI50 (MDA-MB-231): 3.32 µM
- CC50 (MDA-MB-231; [4]): > 100 µM
- GI50 (A549): 4.44 µM
- CC50 (A549; [4]): > 100 µM
- GI50 (NCI-H460): 2.91 µM
- CC50 (NCI-H460; [4]): > 100 µM
- GI50 (MDA-MB-468): 4.14 µM
- CC50 (MDA-MB-468; [4]): > 100 µM
- GI50 (NCI-H322M): 0.72 µM
- CC50 (NCI-H322M; [4]): > 100 µM
- GI50 (T47D): 1.5 µM
- CC50 (T47D; [4]): > 100 µM
- GI50 (M14): 1.43 µM
- CC50 (M14; [4]): > 100 µM
- GI50 (HL-60(TB)): 2.54 µM
- CC50 (HL-60(TB); [4]): > 100 µM
- GI50 (EKVX): 4.22 µM
- CC50 (EKVX; [4]): > 100 µM
